Experimental data gathered from unrelated publications.
Lines come from different studies, so protocols differ.

SMILES | host | medium | route | dose | setting | measurement | result
COCc1nn(Cc2ccc(Cn3ccccc3=O)cc2)cc1C(=O)NCc1nccc(OC)c1F | male beagle dog | plasma | intravenous | 1 mg/kg | – | Vd | < 1 L
C=CC(=O)Nc1cc(Nc2nccc(Nc3cc(Cl)c(F)cc3C(C)(C)O)n2)c(OC)cc1N1CC[C@@H](N(C)C)C1 | beagle dog | plasma | intravenous | 1 mg/kg | – | Vd | 29.5 L/kg
Oc1c(-n2ccnn2)cnn1-c1cc(N2CCOCC2)ncn1 | female dog | plasma | intravenous | 3 mg/kg | – | Vd | 0.78 L/kg
CN1CCC(c2ccccc2CC(C)(C)Nc2nc(N3CCOCC3)nc(-n3c(C(F)F)nc4ccccc43)n2)CC1 | dog | plasma | intravenous | 2 mg/kg | single dose | Vd | 9.7 L/kg
Cc1nnc2sc(C(=O)NCc3ccc(-c4cccnc4F)cc3)c(N)c2c1C | dog | plasma | intravenous | – | – | Vd | 0.7 L/kg
CC[C@@H]1CN(C(=O)NCC(F)(F)F)C[C@@H]1c1cnc2cnc3[nH]ccc3n12 | beagle dog | plasma | oral | 1 mg/kg | single dose | Vd/F | 29.1 L/kg
O=C(NCCN1CCCC1)c1cc(-c2ccc(CN3CCOCC3)cc2)nc2ccc(F)cc12 | male beagle dog | blood | intravenous | 1 mg/kg | – | Vd | 30 L/kg
CCn1c(=O)c(-c2cc(NC(=O)Nc3ccccc3)c(F)cc2Br)cc2cnc(NC)cc21 | beagle dog | plasma | oral | 5 mg/kg | single dose | Vd/F | 12.7 L/kg
COc1ccnc(CNC(=O)c2cn(Cc3ccc(Cn4ccccc4=O)cc3)nc2C(F)(F)F)c1F | male beagle dog | plasma | intravenous | 1 mg/kg | – | Vd | < 1 L
